In ChEMBL document CHEMBL1926565, “Synthesis, antiproliferative activities and telomerase inhibition evaluation of novel asymmetrical 1,2-disubstituted amidoanthraquinone derivatives” (Eur J Med Chem, 2012):

Columns and labels:
Type in all cases: functional
RPMI-8226 [1] = test: Cytotoxicity against human RPMI8226 cells assessed as cellular growth at 10 uM
How it was run: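 Single-dose screen run by the NCI across its 60-human-tumour-cell-line panel; growth recorded for each cell line.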

HCT-15 = test: Anticancer activity against human HCT15 cells
How it was run: (§1)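 NCI 60-human-tumour-cell-line panel. Selected analogues were first run at one dose, then some were carried into multi-dose testing. GI50 (50% growth inhibition), TGI (total growth inhibition) and LC50 (50% cell kill) were read as values interpolated where the dose–response curves cross these levels.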

SNB-19 = test: Anticancer activity against human SNB19 cells; details: read-out: LC50 (the source's name)
How it was run: (§2)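 Tested by the NCI in its 60-human-tumour-cell-line panel. Dose-response curves were run, and GI₅₀ (50% growth inhibition), TGI (total growth inhibition) and LC₅₀ (50% cell killing) were read as interpolated concentrations where the curves cross those levels.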

SK-MEL-5 = test: Anticancer activity against human SK-MEL-5 cells; details: for CC50: read-out: LC50 (the source's name); how it was run: as §1
A498 = test: Anticancer activity against human A498 cells; details: for CC50: read-out: LC50 (the source's name); how it was run: as §1
BT-549 = test: Anticancer activity against human BT549 cells; details: for CC50: read-out: LC50 (the source's name); how it was run: as §1
NCI-H522 = test: Anticancer activity against human NCI-H522 cells; how it was run: as §1
CAKI-1 = test: Anticancer activity against human Caki1 cells; details: for CC50: read-out: LC50 (the source's name); how it was run: as §1
K562 = test: Anticancer activity against human K562 cells; how it was run: as §1
LOX IMVI = test: Anticancer activity against human LOXIMVI cells; details: for CC50: read-out: LC50 (the source's name); how it was run: as §1
MCF7 = test: Anticancer activity against human MCF7 cells; details: for CC50: read-out: LC50 (the source's name); how it was run: as §1
SW-620 = test: Anticancer activity against human SW620 cells; details: for CC50: read-out: LC50 (the source's name)
NCI-H226 = test: Anticancer activity against human NCI-H226 cells; details: for CC50: read-out: LC50 (the source's name); how it was run: as §1
Malme-3M = test: Anticancer activity against human MALME-3M cells; details: for CC50: read-out: LC50 (the source's name); how it was run: as §2
SNB-75 = test: Anticancer activity against human SNB75 cells; details: for CC50: read-out: LC50 (the source's name); how it was run: as §1
RPMI-8226 [2] = test: Anticancer activity against human RPMI8226 cells; how it was run: as §1
UACC-62 = test: Anticancer activity against human UACC62 cells; details: for CC50: read-out: LC50 (the source's name)
SR = test: Anticancer activity against human SR cells; how it was run: as §1
M14 = test: Anticancer activity against human M14 cells; how it was run: as §1
MDA-MB-231 = test: Anticancer activity against human MDA-MB-231 cells; details: for CC50: read-out: LC50 (the source's name); how it was run: as §1
MDA-MB-468 = test: Anticancer activity against human MDA-MB-468 cells; details: for CC50: read-out: LC50 (the source's name); how it was run: as §1
UACC-257 = test: Anticancer activity against human UACC257 cells; details: for CC50: read-out: LC50 (the source's name)
HCT-116 = test: Anticancer activity against human HCT116 cells; details: for CC50: read-out: LC50 (the source's name); how it was run: as §1
SF-295 = test: Anticancer activity against human SF295 cells; details: for CC50: read-out: LC50 (the source's name); how it was run: as §1
HT-29 = test: Anticancer activity against human HT-29 cells; details: for CC50: read-out: LC50 (the source's name); how it was run: as §1
NCI-H23 = test: Anticancer activity against human NCI-H23 cells; how it was run: as §1
SF-539 = test: Anticancer activity against human SF539 cells; details: read-out: LC50 (the source's name); how it was run: as §1
CCRF-CEM = test: Anticancer activity against human CCRF-CEM cells; how it was run: as §1
HL-60(TB) = test: Anticancer activity against human HL-60(TB) cells; how it was run: as §2
MOLT-4 = test: Anticancer activity against human MOLT4 cells; how it was run: as §1
[3] = read-out: LC50 (the source's name)

## Cc1ccc(C(=O)Nc2ccc3c(c2NC(=O)c2ccc(C)cc2)C(=O)c2ccccc2C3=O)cc1
RPMI-8226 [1]
  Activity: 101.77%

## Cc1ccc(C(=O)Nc2c(NC(=O)CN3CCN(C)CC3)ccc3c2C(=O)c2ccccc2C3=O)cc1
HCT-15
  GI50: 3.36 µM
  LC50: > 100 µM
  TGI: > 100 µM
SNB-19
  CC50: > 100 µM
SK-MEL-5
  GI50: 1.94 µM
  CC50: > 100 µM
A498
  GI50: > 100 µM
  TGI: > 100 µM
  CC50: > 100 µM
BT-549
  GI50: > 100 µM
  TGI: > 100 µM
  CC50: > 100 µM
NCI-H522
  TGI: > 100 µM
NCI-H522; [3]
  CC50: > 100 µM
CAKI-1
  TGI: > 100 µM
  CC50: > 100 µM
K562
  GI50: 2.09 µM
LOX IMVI
  TGI: > 100 µM
  CC50: > 100 µM
MCF7
  GI50: 3.13 µM
  TGI: > 100 µM
  CC50: > 100 µM
SW-620
  TGI: > 100 µM
  CC50: > 100 µM
NCI-H226
  GI50: > 100 µM
  TGI: > 100 µM
  CC50: > 100 µM
Malme-3M
  CC50: > 100 µM
SNB-75
  GI50: > 100 µM
  TGI: > 100 µM
  CC50: > 100 µM
RPMI-8226 [2]
  GI50: 3.25 µM
  LC50 (50% cell kill): > 100 µM
  TGI: > 100 µM
UACC-62
  GI50: 2.52 µM
  CC50: > 100 µM
SR
  LC50: > 100 µM
  TGI: 4.65 µM
M14
  GI50: 2.22 µM
  TGI: 4.65 µM
MDA-MB-231
  GI50: 3.3 µM
  TGI: > 100 µM
  CC50: > 100 µM
MDA-MB-468
  GI50: 2.58 µM
  TGI: > 100 µM
  CC50: > 100 µM
UACC-257
  GI50: 2.23 µM
  TGI: 5.81 µM
  CC50: > 100 µM
HCT-116
  GI50: 3.08 µM
  TGI: > 100 µM
  CC50: > 100 µM
SF-295
  GI50: > 100 µM
  TGI: > 100 µM
  CC50: > 100 µM
HT-29
  GI50: 3.09 µM
  TGI: > 100 µM
  CC50: > 100 µM
NCI-H23
  GI50: > 100 µM
  LC50 (50% cell kill): > 100 µM
  TGI: > 100 µM

## Cc1ccc(C(=O)Nc2c(NC(=O)CCl)ccc3c2C(=O)c2ccccc2C3=O)cc1
HCT-15
  LC50: 28.4 µM
SNB-19
  CC50: 27.6 µM
SK-MEL-5
  GI50: 0.83 µM
  TGI: 1.53 µM
  CC50: 2.83 µM
A498
  GI50: 9.87 µM
  TGI: 22.5 µM
  CC50: > 50 µM
BT-549
  GI50: 2.58 µM
  TGI: 16.3 µM
  CC50: > 50 µM
NCI-H522
  GI50: 0.88 µM
  TGI: 2.03 µM
CAKI-1
  GI50: 6.87 µM
  TGI: 15.2 µM
  CC50: 33.7 µM
SF-539
  CC50: 25.1 µM
K562
  GI50: 1.87 µM
  LC50 (50% net cell kill): > 50 µM
  TGI: 4.04 µM
LOX IMVI
  GI50: 0.78 µM
  TGI: 1.84 µM
  CC50: 4.29 µM
MCF7
  GI50: 1.12 µM
  TGI: 4.95 µM
  CC50: > 50 µM
SW-620
  GI50: 1.87 µM
  TGI: 9.31 µM
  CC50: > 50 µM
NCI-H226
  GI50: 8.81 µM
  TGI: 20.8 µM
  CC50: 49.1 µM
CCRF-CEM
  GI50: 2.54 µM
  TGI: > 50 µM
CCRF-CEM; [3]
  CC50: > 50 µM
Malme-3M
  GI50: 5.89 µM
  TGI: 15.6 µM
  CC50: 41.1 µM
SNB-75
  CC50: 30.5 µM
RPMI-8226 [2]
  GI50: 1.35 µM
  LC50 (50% cell kill): > 50 µM
  TGI: > 50 µM
UACC-62
  GI50: 9.92 µM
  TGI: 17.9 µM
  CC50: 32.2 µM
SR
  GI50: 1.59 µM
  LC50: > 50 µM
  TGI: > 50 µM
M14
  GI50: 4.72 µM
  TGI: 12.4 µM
M14; [3]
  CC50: 31.4 µM
HL-60(TB)
  GI50: 6.14 µM
  TGI: 24.6 µM
HL-60(TB); [3]
  CC50: > 50 µM
MDA-MB-231
  GI50: 6.51 µM
  TGI: > 50 µM
  CC50: > 50 µM
MDA-MB-468
  GI50: 0.83 µM
  TGI: 1.82 µM
  CC50: 3.98 µM
UACC-257
  GI50: 1.61 µM
  TGI: 6.27 µM
  CC50: 24.3 µM
HCT-116
  GI50: 1.05 µM
  TGI: 2.46 µM
  CC50: 9.32 µM
SF-295
  CC50: 42.2 µM
HT-29
  CC50: > 50 µM
MOLT-4
  GI50: 2.29 µM
  TGI: 2.95 µM
MOLT-4; [3]
  CC50: > 50 µM
NCI-H23
  GI50: 1.78 µM
  LC50 (50% cell kill): 31.4 µM
  TGI: 8.28 µM
